Drawing on ChEMBL document CHEMBL4411269, “Required Immunoproteasome Subunit Inhibition Profile for Anti-Inflammatory Efficacy and Clinical Candidate KZR-616 ((2 S,3 R)- N-(( S)-3-(Cyclopent-1-en-1-yl)-1-(( R)-2-methyloxiran-2-yl)-1-oxopropan-2-yl)-3-hydroxy-3-(4-methoxyphenyl)-2-(( S)-2-(2-morpholinoacetamido)propanamido)propenamide)” (J Med Chem, 2018), this text covers Activity, inhibition and half-life for 3 compounds.

Active and inactive are the calls of the source. The calls are words filed in the database; no cut-off is given here.

The subject of data set [1] is PBMC. Nature of the data set: Cytotoxicity in human PBMC assessed as reduction in cell viability at 250 nM relative to control. The data set is classed as cell-based.
For data set [2], the target named is T1, Proteasome subunit beta type-8 (Homo sapiens) (UniProt P28062).
T1 sequence (whole entry): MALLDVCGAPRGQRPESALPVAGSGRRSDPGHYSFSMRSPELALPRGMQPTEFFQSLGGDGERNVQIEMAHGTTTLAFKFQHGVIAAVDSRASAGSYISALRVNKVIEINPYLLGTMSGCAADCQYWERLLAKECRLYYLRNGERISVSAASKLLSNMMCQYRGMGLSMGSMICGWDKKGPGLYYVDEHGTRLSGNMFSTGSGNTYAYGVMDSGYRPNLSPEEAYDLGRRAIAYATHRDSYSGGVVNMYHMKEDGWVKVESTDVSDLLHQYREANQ
Nature of the data set: Inhibition of LMP7 in human PBMC at 250 nM by ELISA. The gist of the method: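 Cryopreserved healthy-donor human PBMC in RPMI 1640 with 5% heat-inactivated FBS, exposed to compound (0.1% DMSO final) for 1 h at 37 °C, 5% CO2, then washed. Subunit-specific active-site occupancy read by ProCISE: biotinylated active-site probe binding, denaturation, streptavidin capture, subunit-specific antibody and HRP chemiluminescence. Signal normalized to protein and expressed relative to DMSO controls.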
(In an ELISA, binding on a coated surface is turned into a signal by an enzyme label.)

Data set [3] concerns the target T2, Proteasome subunit beta type-10 (Homo sapiens) (UniProt P40306).
T2 sequence (whole entry): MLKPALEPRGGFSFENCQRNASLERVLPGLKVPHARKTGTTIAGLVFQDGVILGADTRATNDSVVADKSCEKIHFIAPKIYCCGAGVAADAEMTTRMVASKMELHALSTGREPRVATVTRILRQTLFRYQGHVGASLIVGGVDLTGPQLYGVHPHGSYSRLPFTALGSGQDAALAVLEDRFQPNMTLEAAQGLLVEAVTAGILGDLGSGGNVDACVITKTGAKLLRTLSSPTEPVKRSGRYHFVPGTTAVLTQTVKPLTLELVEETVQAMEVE
As to conditions: at 250 nM.

The subject of data set [4] is Mus musculus. Nature of the data set: Antiarthritic activity in type 2 collagen antibody/LPS induced Balb/c mouse assessed as reduction in disease burden at 5 mg/kg, iv followed by dosing repeat on day 6, 8, 11, 13 and 15 and measured until day 18.
Data set [5] deals with Mus musculus. Kind of data set: Antiarthritic activity in type 2 collagen antibody/LPS induced Balb/c mouse assessed as reduction in disease burden at 5 mg/kg, iv followed by dosing repeat on day 6, 8, 11, 13 and 15 and measured until day 18. It counts as functional, organism-based. The gist of the method:
(§1)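 CAIA in 7−8 week old female BALB/c mice on breeder chow. Induced with 1.75 mg of a 5-antibody anti-type II collagen cocktail iv on day 0, then 25 μg LPS ip on day 3. Dosed as single iv boluses in 10% (w/v) sulfobutyl ether−β-cyclodextrin/10 mM sodium citrate (pH 3.5); vehicle-treated group included.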

Data set [6] relates to PBMC. Kind of data set: Antiinflammatory activity in human PBMC assessed as reduction in anti-CD3/CD28 antibody-stimulated IFN-gamma expression at 125 nM preincubated for 1 hr followed by anti-CD3/CD28 antibody stimulation measured after 24 hrs in presence of KZR-504 by ELISA. The data set is classed as functional, cell-based. The gist of the method:
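Healthy-donor PBMC, thawed from cryopreservation, 250 000 cells/well in RPMI 1640/5% FBS. Pretreated 1 h at 37 °C with compound alone or combined (0.1% DMSO final), washed 4 times, then stimulated 24 h with anti-CD3 and anti-CD28 antibodies. TNFα and IFNγ in supernatants by electrochemiluminescent ELISA; expressed relative to DMSO-treated controls (n = 6).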

Data set [7] is described as follows: Toxicity in Balb/c mouse assessed as effect on cage-side observations at 20 mg/kg, iv followed by dosing repeat on day 6, 8, 11, 13 and 15 and measured until day 18. The data set is classed as organism-based. The conditions noted are these: in vivo.
Data set [8] has as its system PBMC. Kind of data set: Antiinflammatory activity in human PBMC assessed as reduction in LPS-stimulated IL-6 expression at 125 nM preincubated for 1 hr followed by LPS stimulation measured after 24 hrs by ELISA. It counts as functional, cell-based. A digest of the protocol:
(§2)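 Cryopreserved healthy-donor PBMC in RPMI 1640 with 5% heat-inactivated FBS, 250 000 cells/well. Compound (0.1% DMSO final) for 1 h at 37 °C, 5% CO2, then 4 washes with medium. Stimulated with 1 μg/mL LPS for 24 h; supernatant TNFα, IL-6 and IL-12/23p40 by electrochemiluminescent immunoassay. Mean level relative to DMSO controls, n = 6.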

A short description of data set [9]: Half life in Balb/c mouse at 2 mg/kg, iv. It counts as ADME, organism-based. As to conditions: in vivo. A digest of the protocol:
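Female BALB/c mice aged 7−8 weeks, given 2 mg/kg iv in 25% PEG300/WFI. Cardiac blood taken at 2, 5, 10, 20, 30, 60 and 120 min postdose into sodium heparin and processed to plasma (n = 3/time point). Proteins precipitated with acetonitrile; drug measured by LC−MS/MS. Noncompartmental analysis of mean concentrations at nominal times and target doses.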

The subject of data set [10] is Mus musculus. Nature of the data set: In vivo inhibition of LMP2 in Balb/c mouse splenocytes at 20 mg/kg, iv followed by dosing repeat on day 6, 8, 11, 13 and 15 and measured on 1 hr post last dose. It counts as functional, organism-based. A digest of the protocol: (§3)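 BALB/c mice dosed iv bolus in 10% sulfobutyl ether−β-cyclodextrin/10 mM sodium citrate pH 3.5; tissues taken 1 h after administration. Splenocytes strained and red cells lysed; kidney frozen, then bead-homogenized. Hypotonic lysate (20 mM Tris pH 8, 5 mM EDTA) at 1 mg/mL (spleen) or 5 mg/mL (kidney) run in the ProCISE active-site ELISA. Background-subtracted, protein-normalized activity relative to vehicle animals; n = 3.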

The test system of data set [11] is Mus musculus. Kind of data set: Antiarthritic activity in type 2 collagen antibody/LPS induced Balb/c mouse assessed as reduction in disease burden at 20 mg/kg, iv followed by dosing repeat on day 6, 8, 11, 13 and 15 and co-treated with 5 mg/kg, iv KZR-504 and measured until day 18. It counts as functional, organism-based. A digest of the protocol:
as §1

Data set [12] deals with Mus musculus. Nature of the data set: In vivo inhibition of proteosome beta 5 in Balb/c mouse kidney at 20 mg/kg, iv followed by dosing repeat on day 6, 8, 11, 13 and 15 and measured on 1 hr post last dose. The data set is classed as functional, organism-based. The gist of the method: as §3
Data set [13] concerns PBMC. Nature of the data set: Antiinflammatory activity in human PBMC assessed as reduction in LPS-stimulated p40 subunit of […] expression at 125 nM preincubated for 1 hr followed by LPS stimulation measured after 24 hrs by ELISA. It counts as functional, cell-based. The gist of the method: as §2

Take `Cc1ccc(CC[C@H](NC(=O)[C@H](Cc2ccccc2)NC(=O)[C@H](CC(C)C)NC(=O)CN2CCCCCC2)C(=O)[C@@]2(C)CO2)cc1`: in the data set on PBMC [1], the Activity was determined as 30%. The inhibition result in [2] and in [3] was “Active” in each case.
As for `COc1ccc([C@@H](O)[C@H](NC(=O)[C@H](C)NC(=O)CN2CCOCC2)C(=O)N[C@@H](CC2=CCCC2)C(=O)[C@@]2(C)CO2)cc1` [ZETOMIPZOMIB], the outcome in the data set with Mus musculus [4] and with Mus musculus [5] was Active.
Consider `COc1ccc(C[C@H](NC(=O)[C@@H](C)NC(=O)[C@H]2CC[C@H](O)CC2)C(=O)N[C@@H](CC2=CCCC2)C(=O)[C@@]2(C)CO2)cc1`, for which the result in the data set on PBMC [6], with Mus musculus [11] and in the data set with PBMC [13] was Active. In data set [7], the Activity result is given as “Non-Toxic”. In addition, the outcome in the data set with PBMC [8] was inactive. Moreover, the half-life in data set [9] is less than 7 min. Moreover, the inhibition entry with Mus musculus [10] and in the data set on Mus musculus [12] was “Active” throughout.

A word on the half-life: it is the time in which the quantity being followed falls by half.
